Experimental data reported in ChEMBL document CHEMBL4229340, “Attaching NorA efflux pump inhibitors to methylene blue enhances antimicrobial photodynamic inactivation of Escherichia coli and Acinetobacter baumannii in vitro and in vivo” (Bioorg Med Chem Lett, 2018).
Active and inactive are the calls of the source. No cut-off for these calls is given here.

Assays:
Escherichia coli [1] = test: Photodynamic antibacterial activity against TolC deficient Escherichia coli JW5503-1 assessed as bacterial killing at 10 uM incubated for 30 mins followed by 6 J/cm'2 irradiation with red light relative to control; type: functional
Summary of the method: (§1)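 E. coli K-12 and isogenic TolC knockout JW5503-1 were exposed to compound at 1-20 μM, then illuminated with 652 nm red light at 100 mW/cm2 to 6 J/cm2, or kept dark. Serially diluted aliquots were plated for CFU and survival fraction determined. Mean ± SEM from three independent experiments.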

Acinetobacter baumannii [2] = test: Photodynamic antibacterial activity against wild type Acinetobacter baumannii AB007 assessed as bacterial killing at 20 uM incubated for 30 mins followed by 6 J/cm'2 irradiation with red light relative to control; type: functional
Summary of the method: (§2)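 A. baumannii AB007 was exposed to compound at 1-20 μM, with or without red-light illumination, alongside dark controls. Survival fraction came from CFU counts. Mean ± SEM from three independent experiments.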

Escherichia coli [3] = test: (§3) Photodynamic antibacterial activity against enteropathogenic Escherichia coli WS2572 infected in BALB/c mouse full-thickness third-degree burn infection model assessed as reduction in bacterial load in shaved dorsal surfaces of mouse after 15 mins followed by up to 120 J/cm'2 irradiation with red light over 20 mins measured after 1 day by bioluminescence imaging method; type: functional, organism-based
Summary of the method: (§4)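 Mouse full-thickness third-degree burn on the shaved back, inoculated with bioluminescent EPEC WS2572. Wounds got 40 μL of 250 μM stock compound, then 652 nm red light at 0, 12, 36, 84, 108 and 120 J/cm2 or no light. Normalized wound RLU (mean ± SEM, 4-6 mice/group) was imaged during illumination and daily for 14 days after.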

Escherichia coli [4] = test: as §3, with “12 days” for “1 day”; type: functional, organism-based; summary of the method: as §4
Acinetobacter baumannii [5] = test: (§5) Photodynamic antibacterial activity against Acinetobacter baumannii AB Iraqi 007 infected in BALB/c mouse needle back-scratch wound abrasion infection model assessed as reduction in bacterial load in shaved dorsal surfaces of mouse after 15 mins followed by 108 J/cm'2 irradiation with red light over 20 mins by bioluminescence imaging method; type: functional, organism-based
Summary of the method: (§6)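 Bioluminescent A. baumannii inoculated into needle-scratch wounds on shaved mouse backs. Sites got 40 μL of a 250 μM stock of compound, then 652 nm red light at 0, 12, 36, 84, 108 and 120 J/cm2, or were kept dark (dark controls). Normalized wound RLU (mean ± SEM, 4-6 mice/group) was imaged during illumination, then daily for 14 days.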

Acinetobacter baumannii [6] = test: as §5, with “followed by up to 120 J/cm'2 irradiation” for “followed by 108 J/cm'2 irradiation”, “20 mins measured after 10 days by bioluminescence” for “20 mins by bioluminescence”; type: functional, organism-based; summary of the method: as §6
Escherichia coli [7] = test: Photodynamic antibacterial activity against TolC deficient Escherichia coli JW5503-1 assessed as bacterial killing at 20 uM incubated for 30 mins followed by 6 J/cm'2 irradiation with red light relative to control; type: functional; summary of the method: as §1
Escherichia coli [8] = test: Photodynamic antibacterial activity against wild type Escherichia coli K-12 assessed as bacterial killing at 20 uM incubated for 30 mins followed by 6 J/cm'2 irradiation with red light relative to control; type: functional; summary of the method: as §1
Escherichia coli [9] = test: Photodynamic antibacterial activity against wild type Escherichia coli K-12 assessed as bacterial killing at 10 uM incubated for 30 mins followed by 6 J/cm'2 irradiation with red light relative to control; type: functional; summary of the method: as §1
Escherichia coli [10] = test: Dark toxicity against TolC deficient Escherichia coli JW5503-1 assessed as reduction in bacterial load at 1 to 20 uM incubated for 30 mins; type: organism-based; conditions: in vitro, 0.5 h; summary of the method: as §1
Escherichia coli [11] = test: Dark toxicity against wild type Escherichia coli K-12 assessed as reduction in bacterial load at 1 to 20 uM incubated for 30 mins; type: organism-based; conditions: in vitro, 0.5 h; summary of the method: as §1
Acinetobacter baumannii [12] = test: Dark toxicity against wild type Acinetobacter baumannii AB007 assessed as reduction in bacterial load at 1 to 20 uM incubated for 30 mins; type: organism-based; conditions: in vitro, 0.5 h; summary of the method: as §2
Escherichia coli [13] = test: Dark toxicity against enteropathogenic Escherichia coli WS2572 infected in BALB/c mouse full-thickness third-degree burn infection model assessed as reduction in bacterial load in shaved dorsal surfaces of mouse measured after 15 mins by bioluminescence imaging method; type: organism-based; parameters: scale not given: the % may be the effect or the level left; conditions: in vivo, 0.25 h; summary of the method: as §4
Escherichia coli [14] = test: as §3, with “36” for “up to 120”, “mins” for “mins measured after 1 day”; type: functional; parameters: scale not given: the % may be the effect or the level left; summary of the method: as §4
Escherichia coli [15] = test: as §3, with “84” for “up to 120”, “mins” for “mins measured after 1 day”; type: functional, organism-based; summary of the method: as §4
Escherichia coli [16] = test: as §3, with “10 days” for “1 day”; type: functional, organism-based; summary of the method: as §4
Escherichia coli [17] = test: as §3, with “mins” for “mins measured after 1 day”; type: functional; parameters: scale not given: the % may be the effect or the level left; summary of the method: as §4
Acinetobacter baumannii [18] = test: Dark toxicity against Acinetobacter baumannii AB Iraqi 007 infected in BALB/c mouse needle back-scratch wound abrasion infection model assessed as reduction in bacterial load in shaved dorsal surfaces of mouse measured after 15 mins by bioluminescence imaging method; type: organism-based; parameters: scale not given: the % may be the effect or the level left; conditions: in vivo, 0.25 h; summary of the method: as §6
Acinetobacter baumannii [19] = test: as §5, with “36” for “108”; type: functional; parameters: scale not given: the % may be the effect or the level left; summary of the method: as §6
Escherichia coli [20] = test: Dark toxicity against enteropathogenic Escherichia coli WS2572 infected in BALB/c mouse full-thickness third-degree burn infection model assessed as reduction in bacterial load in shaved dorsal surfaces of mouse after 15 mins measured after 1 day by bioluminescence imaging method; type: organism-based; conditions: in vivo; summary of the method: as §4
Acinetobacter baumannii [21] = test: Dark toxicity against Acinetobacter baumannii AB Iraqi 007 infected in BALB/c mouse needle back-scratch wound abrasion infection model assessed as bacterial load in shaved dorsal surfaces of mouse after 15 mins measured after 1 day by bioluminescence imaging method; type: organism-based; conditions: in vivo; summary of the method: as §6
Acinetobacter baumannii [22] = test: as §5, with “followed by up to 120 J/cm'2 irradiation” for “followed by 108 J/cm'2 irradiation”, “20 mins measured after 1 day by bioluminescence” for “20 mins by bioluminescence”; type: functional; parameters: scale not given: the % may be the effect or the level left; summary of the method: as §6
Acinetobacter baumannii [23] = test: Dark toxicity against Acinetobacter baumannii AB Iraqi 007 infected in BALB/c mouse needle back-scratch wound abrasion infection model assessed as reduction in bacterial load in shaved dorsal surfaces of mouse after 15 mins measured after 12 days by bioluminescence imaging method; type: organism-based; conditions: in vivo; summary of the method: as §6
Acinetobacter baumannii [24] = test: as §5, with “84” for “108”; type: functional, organism-based; summary of the method: as §6
Acinetobacter baumannii [25] = test: as §5, with “followed by up to 120 J/cm'2 irradiation” for “followed by 108 J/cm'2 irradiation”, “20 mins measured up to 6 days by bioluminescence” for “20 mins by bioluminescence”; type: functional, organism-based; summary of the method: as §6

Structure (SMILES) | Activity (Acinetobacter baumannii [2]) | LCK (Escherichia coli [1]) | LCK (Escherichia coli [8]) | LCK (Escherichia coli [9]) | Activity (Escherichia coli [10]) | Activity (Escherichia coli [11]) | Activity (Acinetobacter baumannii [12]) | LCK (Acinetobacter baumannii [2]) | Activity (Escherichia coli [13]) | LCK (Escherichia coli [7]) | Activity (Acinetobacter baumannii [18]) | Activity (Acinetobacter baumannii [19]) | Activity (Acinetobacter baumannii [21]) | Activity (Acinetobacter baumannii [23]) | also measured
CN(C)c1ccc2nc3ccc(=[N+](C)C)cc-3sc2c1 | Active |  |  |  |  |  |  |  |  |  |  |  |  |  | Activity (Escherichia coli [1]): Active; Activity (Escherichia coli [3]): inactive; Activity (Escherichia coli [4]): Active; Activity (Acinetobacter baumannii [5]): Active; Activity (Acinetobacter baumannii [6]): Active
CN(CCN(C)c1ccc2nc3ccc(N(C)C)cc3[s+]c2c1)C(=O)c1ccc(-c2cc3cc([N+](=O)[O-])ccc3[nH]2)cc1.[Cl-] |  | 6 | 6 | 4 | Non-Toxic | Non-Toxic | Non-Toxic | 4 | 40% |  |  |  |  |  | Activity (Escherichia coli [7]): Active; Activity (Escherichia coli [14]): 80%; Activity (Escherichia coli [15]): Active; Activity (Escherichia coli [16]): Active
CN(C)c1ccc2nc3ccc(N(C)C)cc3[s+]c2c1.[Cl-] [METHYLENE BLUE ANHYDROUS] |  |  | 2.5 | 2 | Non-Toxic | Non-Toxic | Non-Toxic |  | 25% | 3.5 | < 25% | 50% | > 50% | Toxic | Activity (Escherichia coli [17]): 90%; Activity (Escherichia coli [20]): Not Active; Activity (Acinetobacter baumannii [22]): >50%
CN(CCN(C)c1ccc2nc3ccc(N(C)C)cc3[s+]c2c1)Cc1ccc(-c2cc3cc([N+](=O)[O-])ccc3[nH]2)cc1.[Cl-] | Active | 2 | 4 | 2 | Non-Toxic | Non-Toxic | Non-Toxic |  |  | 7 | < 25% | 95% | > 50% | Toxic | Activity (Acinetobacter baumannii [24]): Active; Activity (Acinetobacter baumannii [25]): Active
CN(CCCOc1ccccc1NC(=O)Nc1ccc2ccccc2c1)CCN(C)c1ccc2nc3ccc(N(C)C)cc3[s+]c2c1.[Cl-] |  |  | 3 |  | Non-Toxic | Non-Toxic | Non-Toxic | 4 |  | 4.5 |  |  |  |  | 
